Data reported in ChEMBL document CHEMBL4392823, “Potassium channel blocking 1,2-bis(aryl)ethane-1,2-diamines active as antiarrhythmic agents” (Bioorg Med Chem Lett, 2019).

Key:
[1] = target: T1, Potassium voltage-gated channel subfamily A member 5 (Homo sapiens, UniProt P22460); assay: Inhibition of recombinant human Kv1.5 expressed in CHO cells by IonWork high-throughput electrophysiology assay; format: cell-based
Method in brief: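 Kv1.5 current recorded in CHO cells by IonWorks HT automated electrophysiology. IC50 is the average of 2 measurements unless n=1 is noted.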

[2] = target: Voltage-gated inwardly rectifying potassium channel KCNH2 (Homo sapiens, UniProt Q12809); assay: Inhibition of human ERG
[3] = target: Potassium voltage-gated channel subfamily E member 1 (Homo sapiens, UniProt P15382); assay: Inhibition of IKs (unknown origin)
Cytochrome P450 2D6 = Cytochrome P450 2D6 (Homo sapiens, UniProt P10635); assay: Inhibition of CYP2D6 (unknown origin); format: ADME
[4] = Lipophilicity, log D of the compound by chromatographic method; format: physicochemical
Method in brief: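 Lipophilicity (log D) measured by a chromatographic method.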

[5] = Intrinsic clearance in human liver microsomes; format: ADME, Microsome; conditions: read-out: CLH
[6] = Stability in human liver microsomes assessed as formation of iminium ions; format: ADME, Microsome
Cytochrome P450 3A4 = Cytochrome P450 3A4 (Homo sapiens, UniProt P08684); assay: Drug metabolism in human hepatocytes assessed as CYP3A4-mediated drug metabolism; format: ADME, cell-based
[7] = Renal clearance in dog; format: ADME, Canis lupus familiaris; conditions: in vivo
[8] = Plasma clearance in dog; format: ADME, Canis lupus familiaris
[9] = Drug excretion in dog urine; format: ADME, Canis lupus familiaris; conditions: read-out: Drug excretion
Oryctolagus cuniculus = assay: Antiarrhythmic activity in iv dosed anesthetized rabbit assessed as free compound plasma exposure which prolongs the right atrial effective refractory period by 20 milliseconds measured after 20 mins by electrophysiological analysis; format: functional
Method in brief: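 Anesthetized rabbits received increasing intravenous infusions of test compound. Right atrial effective refractory period was measured 20 min after each dose. Value is the free plasma exposure giving a 20 ms RAERP prolongation.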

[10] = Cardiotoxicity in dog assessed as blockade of sodium channel by measuring changes in ECG at higher dose; format: toxicity, Canis lupus familiaris; conditions: in vivo
[11] = target: T1, Potassium voltage-gated channel subfamily A member 5; assay: Inhibition of Kv1.5 in human atrial myocytes assessed as blockade of Ikur current; format: cell-based
[12] = Dissociation constant, pKa of the compound; format: physicochemical
Canis familiaris = organism: Canis familiaris; assay: Antiarrhythmic activity in rapid atrial pacing dog model of atrial fibrillation assessed as unbound plasma concentration required to convert atrial fibrillation to sinus rhythm; format: functional, Canis lupus familiaris
Method in brief: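 Rapid atrial pacing dog model of AF (n=12). Read-out was conversion of AF to sinus rhythm, with the unbound plasma concentration at conversion reported as mean ± spread.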

[13] = target: T2, G protein-activated inward rectifier potassium channel 1 (Homo sapiens, UniProt P48549); assay: Inhibition of Kir3.1 (unknown origin)
T2 sequence (P48549 whole entry): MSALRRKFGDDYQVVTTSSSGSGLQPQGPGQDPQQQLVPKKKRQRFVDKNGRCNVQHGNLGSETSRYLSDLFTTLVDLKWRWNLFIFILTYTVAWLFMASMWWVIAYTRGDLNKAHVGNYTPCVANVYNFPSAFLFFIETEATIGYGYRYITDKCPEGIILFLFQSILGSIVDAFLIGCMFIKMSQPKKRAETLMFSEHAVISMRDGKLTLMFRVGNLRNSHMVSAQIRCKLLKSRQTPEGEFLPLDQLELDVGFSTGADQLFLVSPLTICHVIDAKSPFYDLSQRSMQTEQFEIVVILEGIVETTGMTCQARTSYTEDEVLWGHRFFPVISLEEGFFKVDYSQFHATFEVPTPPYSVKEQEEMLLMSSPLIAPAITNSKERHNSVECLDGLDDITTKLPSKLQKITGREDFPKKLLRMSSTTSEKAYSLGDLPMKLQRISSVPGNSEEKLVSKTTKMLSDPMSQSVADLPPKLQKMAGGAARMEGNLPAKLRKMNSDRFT

[14] = target: T3, G protein-activated inward rectifier potassium channel 4 (Homo sapiens, UniProt P48544); assay: Inhibition of Kir3.4 (unknown origin)
T3 sequence (P48544 whole entry): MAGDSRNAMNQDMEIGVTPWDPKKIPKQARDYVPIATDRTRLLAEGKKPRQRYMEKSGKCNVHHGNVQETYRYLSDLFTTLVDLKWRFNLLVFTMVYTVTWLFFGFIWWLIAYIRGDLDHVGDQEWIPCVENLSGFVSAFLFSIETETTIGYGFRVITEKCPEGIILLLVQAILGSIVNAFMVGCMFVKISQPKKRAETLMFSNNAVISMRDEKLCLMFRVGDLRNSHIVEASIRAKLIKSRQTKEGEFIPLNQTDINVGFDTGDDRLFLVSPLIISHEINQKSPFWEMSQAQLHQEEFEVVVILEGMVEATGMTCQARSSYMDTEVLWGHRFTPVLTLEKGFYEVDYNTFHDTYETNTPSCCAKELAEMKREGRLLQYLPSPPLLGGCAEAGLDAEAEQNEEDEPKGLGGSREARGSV

[15] = target: T4, A-type voltage-gated potassium channel KCND3 (Homo sapiens, UniProt Q9UK17); assay: Inhibition of Kv4.3 (unknown origin)
T4 sequence (Q9UK17 whole entry): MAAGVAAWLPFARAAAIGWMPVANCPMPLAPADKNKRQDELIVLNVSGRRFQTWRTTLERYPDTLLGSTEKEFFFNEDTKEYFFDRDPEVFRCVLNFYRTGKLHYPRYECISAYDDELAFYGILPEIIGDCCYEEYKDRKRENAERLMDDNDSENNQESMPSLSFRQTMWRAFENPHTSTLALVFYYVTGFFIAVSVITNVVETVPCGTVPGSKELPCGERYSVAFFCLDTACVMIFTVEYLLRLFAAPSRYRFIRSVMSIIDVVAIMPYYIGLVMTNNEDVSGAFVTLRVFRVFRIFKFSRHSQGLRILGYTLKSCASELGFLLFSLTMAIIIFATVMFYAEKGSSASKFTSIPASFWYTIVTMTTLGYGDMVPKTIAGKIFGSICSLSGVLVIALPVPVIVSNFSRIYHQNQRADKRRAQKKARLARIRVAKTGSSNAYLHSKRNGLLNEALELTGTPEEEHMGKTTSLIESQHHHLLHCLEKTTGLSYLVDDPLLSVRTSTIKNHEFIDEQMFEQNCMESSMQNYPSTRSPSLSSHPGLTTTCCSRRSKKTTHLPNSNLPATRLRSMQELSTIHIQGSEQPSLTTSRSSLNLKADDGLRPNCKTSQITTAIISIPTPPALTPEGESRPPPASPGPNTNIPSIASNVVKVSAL

hERG (KCNH2) = hERG (KCNH2) (Homo sapiens, UniProt Q12809); assay: Inhibition of human ERG at 33 uM relative to control
[16] = target: Sodium channel protein type 5 subunit alpha (Homo sapiens, UniProt Q14524); assay: Inhibition of Nav1.5 (unknown origin)
[17] = target: Voltage-dependent L-type calcium channel subunit alpha-1C (Homo sapiens, UniProt Q13936); assay: Inhibition of CaV1.2 (unknown origin)
[18] = Free drug level in rat brain at 2 umol/kg/hr administered for 4 hrs; format: ADME, tissue-based; conditions: in vivo
Method in brief: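 Rats received a continuous intravenous infusion at 2 μmol/kg/h for 4 h. Total brain and plasma concentrations were measured at steady state. Free levels were calculated from measured unbound fractions in brain and plasma, and free brain exposure was expressed relative to free plasma exposure.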

[19] = target: T5, Glutamate [NMDA] receptor (Homo sapiens) (UniProt Q05586+Q12879+Q13224+O15399+O60391+Q14957+Q8TCU5); assay: Inhibition of NMDA receptor glycine binding site (unknown origin) at 10 uM relative to control; format: protein-complex assay
[20] = target: T5, Glutamate [NMDA] receptor (Homo sapiens); assay: Inhibition of NMDA receptor phencyclidine binding site (unknown origin) at 10 uM relative to control; format: protein-complex assay

Chain of Voltage-gated inwardly rectifying potassium channel KCNH2 (Q12809 whole entry): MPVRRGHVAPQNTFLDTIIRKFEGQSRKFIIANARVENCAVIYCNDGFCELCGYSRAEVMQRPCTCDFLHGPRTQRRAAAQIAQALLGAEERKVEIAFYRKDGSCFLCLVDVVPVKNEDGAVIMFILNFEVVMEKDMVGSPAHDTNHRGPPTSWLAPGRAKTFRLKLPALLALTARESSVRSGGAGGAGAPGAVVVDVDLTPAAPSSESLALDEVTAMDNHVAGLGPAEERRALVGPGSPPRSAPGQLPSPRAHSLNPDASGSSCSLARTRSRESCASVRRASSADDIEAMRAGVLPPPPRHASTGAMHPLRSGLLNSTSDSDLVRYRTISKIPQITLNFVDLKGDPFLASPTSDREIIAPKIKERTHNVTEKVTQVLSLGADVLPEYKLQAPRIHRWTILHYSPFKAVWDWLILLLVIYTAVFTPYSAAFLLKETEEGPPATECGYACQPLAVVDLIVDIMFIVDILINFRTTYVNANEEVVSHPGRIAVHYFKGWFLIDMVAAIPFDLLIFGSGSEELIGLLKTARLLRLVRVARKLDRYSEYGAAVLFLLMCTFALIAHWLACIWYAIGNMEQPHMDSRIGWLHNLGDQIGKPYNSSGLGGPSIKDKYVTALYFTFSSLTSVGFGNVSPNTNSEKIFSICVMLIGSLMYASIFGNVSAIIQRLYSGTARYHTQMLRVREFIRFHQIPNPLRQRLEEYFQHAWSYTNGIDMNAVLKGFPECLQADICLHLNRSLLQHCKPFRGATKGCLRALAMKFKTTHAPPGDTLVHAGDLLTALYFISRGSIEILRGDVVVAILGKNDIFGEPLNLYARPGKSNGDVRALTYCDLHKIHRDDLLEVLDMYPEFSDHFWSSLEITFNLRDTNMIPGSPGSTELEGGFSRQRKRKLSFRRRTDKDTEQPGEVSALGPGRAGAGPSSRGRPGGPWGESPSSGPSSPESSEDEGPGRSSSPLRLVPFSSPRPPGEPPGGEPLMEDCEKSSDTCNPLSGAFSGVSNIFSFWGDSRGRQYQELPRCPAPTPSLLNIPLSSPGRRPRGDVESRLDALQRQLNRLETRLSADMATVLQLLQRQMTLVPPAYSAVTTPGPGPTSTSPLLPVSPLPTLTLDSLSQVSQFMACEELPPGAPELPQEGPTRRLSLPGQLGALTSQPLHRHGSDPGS
T1 sequence (P22460 whole entry): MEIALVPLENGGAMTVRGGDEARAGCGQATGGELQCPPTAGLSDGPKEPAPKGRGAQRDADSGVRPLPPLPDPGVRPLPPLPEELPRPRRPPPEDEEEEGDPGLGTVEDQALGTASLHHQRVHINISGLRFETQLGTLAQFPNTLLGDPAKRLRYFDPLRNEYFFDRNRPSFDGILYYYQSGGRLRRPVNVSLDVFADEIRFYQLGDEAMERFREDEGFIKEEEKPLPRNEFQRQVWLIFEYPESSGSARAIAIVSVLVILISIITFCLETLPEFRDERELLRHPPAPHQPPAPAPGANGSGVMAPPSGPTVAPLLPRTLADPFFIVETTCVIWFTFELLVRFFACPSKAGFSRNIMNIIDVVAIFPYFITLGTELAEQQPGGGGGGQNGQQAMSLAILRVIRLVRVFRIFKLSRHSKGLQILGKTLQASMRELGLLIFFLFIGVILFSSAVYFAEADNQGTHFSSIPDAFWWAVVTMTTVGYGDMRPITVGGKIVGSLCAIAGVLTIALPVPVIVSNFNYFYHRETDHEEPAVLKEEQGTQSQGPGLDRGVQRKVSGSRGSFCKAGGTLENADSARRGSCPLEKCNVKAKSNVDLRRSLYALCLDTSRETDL
Chain of Cytochrome P450 2D6 (P10635 whole entry): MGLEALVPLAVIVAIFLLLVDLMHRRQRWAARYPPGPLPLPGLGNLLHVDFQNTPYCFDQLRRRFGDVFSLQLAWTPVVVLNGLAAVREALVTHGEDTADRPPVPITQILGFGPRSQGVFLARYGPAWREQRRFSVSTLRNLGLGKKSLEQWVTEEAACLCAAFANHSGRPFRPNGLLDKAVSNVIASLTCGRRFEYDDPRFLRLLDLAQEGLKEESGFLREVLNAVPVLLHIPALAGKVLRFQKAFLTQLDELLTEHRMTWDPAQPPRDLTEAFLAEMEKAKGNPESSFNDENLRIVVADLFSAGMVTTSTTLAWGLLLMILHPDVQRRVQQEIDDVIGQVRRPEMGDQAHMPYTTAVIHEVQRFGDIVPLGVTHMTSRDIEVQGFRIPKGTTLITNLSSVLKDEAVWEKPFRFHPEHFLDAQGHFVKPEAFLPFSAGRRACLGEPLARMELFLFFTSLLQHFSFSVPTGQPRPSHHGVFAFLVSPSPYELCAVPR
Chain of Cytochrome P450 3A4 (P08684 whole entry): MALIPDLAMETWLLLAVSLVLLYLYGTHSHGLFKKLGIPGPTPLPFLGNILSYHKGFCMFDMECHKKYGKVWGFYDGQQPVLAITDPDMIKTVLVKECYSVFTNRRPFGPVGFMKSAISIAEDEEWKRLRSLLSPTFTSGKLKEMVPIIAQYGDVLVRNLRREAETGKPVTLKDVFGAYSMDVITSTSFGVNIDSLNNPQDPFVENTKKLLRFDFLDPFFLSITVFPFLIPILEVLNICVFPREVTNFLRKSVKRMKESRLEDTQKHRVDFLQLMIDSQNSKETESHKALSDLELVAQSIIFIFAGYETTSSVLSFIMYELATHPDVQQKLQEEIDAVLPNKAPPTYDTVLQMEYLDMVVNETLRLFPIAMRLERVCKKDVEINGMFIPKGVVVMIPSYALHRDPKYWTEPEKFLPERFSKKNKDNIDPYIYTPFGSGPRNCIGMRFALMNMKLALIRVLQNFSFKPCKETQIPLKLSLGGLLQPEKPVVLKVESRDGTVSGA
Chain of hERG (KCNH2) (Q12809 whole entry): as the sequence (Q12809 whole entry) above

Row | SMILES | IC50 [1] [µM] | IC50 [3] [µM] | chromatographic logD [4] | microsomal CLint [5] [µL/min/mg] | Drug metabolism (Cytochrome P450 3A4) | CL renal [7] [mL/min/kg] | clearance [8] [mL/min/kg] | dose excreted [9] [%] | further results
1 | c1ccc([C@H]([C@@H](c2ccccc2)N2CCCCC2)N2CCCCC2)cc1 | 0.41 | 1.4 | 4 | 14 | Metabolite_Detected | – | – | – | IC50 [2]: > 33 µM; IC50 (Cytochrome P450 2D6): 0.13 µM; Stability [6]: Unstable
2 | CCCN(CCC)[C@H](c1ccccn1)[C@@H](c1ccccn1)N(C[C@@H](C)O)C[C@@H](C)O | 2.1 | – | – | – | – | 5.5 | 16 | 19 | Cp(f) (Oryctolagus cuniculus): 0.29 µM
3 | CCCN(C[C@H](C)O)[C@H](c1ccccn1)[C@@H](c1ccccn1)N1C2CCCC1CC2 | 3.4 | – | – | – | – | 0.3 | 3 | 12 | Cp(f) (Oryctolagus cuniculus): 0.057 µM; Activity [10]: Toxic
4 | CCCN(CC)[C@H](c1ccccn1)[C@@H](c1ccccn1)N(CC)CCC | 3.2 | 60 | 3.3 | 23 | Metabolite_Detected | 0.7 | 16 | 6.9 | IC50 [2]: > 33 µM; IC50 (Cytochrome P450 2D6): 5.4 µM; Stability [6]: Stable
5 | CCCN(CCC)[C@H](c1ccccn1)[C@@H](c1ccccn1)N(CCC)CCC | 0.22 | > 33 | 4.6 | 58 | Metabolite_Detected | – | – | – | IC50 (Cytochrome P450 2D6): > 20 µM
6 | CCCN(CC)[C@H](c1ccccn1)[C@@H](c1cccc(C#N)c1)N(CCOC)C[C@H](C)CO | 4.8 | – | – | – | – | 2.1 | 44 | 4.4 | IC50 [11]: 0.39 µM
7 | c1ccc([C@@H]([C@H](c2ccccn2)N2CCCCC2)N2CCCCC2)nc1 | 4.8 | – | 2.2 | < 5 | Metabolite_Detected | – | – | – | pKa [12]: 10.4
8 | CCCN(CCC)[C@H](c1ccccn1)[C@@H](c1ccccn1)N(CCOC)C[C@H](C)O | 2.7 | – | – | – | – | 2.5 | 21 | 11 | Cp(f) (Oryctolagus cuniculus): 0.22 µM
9 | COCCN(C[C@H](C)O)[C@H](c1ccccn1)[C@@H](c1ccccn1)N1C2CCC1CC(OC)C2 (stereo not given in full) | 5.6 | – | – | – | – | 7.1 | 25 | 28 | –
10 | c1ccc([C@H]([C@H](c2ccccn2)N2CCCCC2)N2CCCCC2)nc1 | 1.4 | – | 4.6 | 412 | Metabolite_Detected | – | – | – | pKa [12]: 8.7
11 | c1ccc([C@H]([C@@H](c2ccccn2)N2CCCCC2)N2CCCCC2)nc1 | 2.2 | 17 | 2.2 | < 5 | Metabolite_Detected | – | – | – | IC50 [2]: > 33 µM; IC50 (Cytochrome P450 2D6): > 20 µM; pKa [12]: 10.4
12 | CCCN(CCC)[C@H](c1ccccn1)[C@@H](c1ccccn1)N(CCC)C[C@H](O)CO | 1.7 | > 33 | – | – | – | 0.19 | 6.1 | 5.1 | IC50 [2]: > 33 µM; IC50 [11]: 0.06 µM; Cp(f) (Oryctolagus cuniculus): 0.15 µM; Cp(f) (Canis familiaris): 0.48 µM; IC50 [13]: 4.1 µM; IC50 [14]: 4.1 µM; IC50 [15]: 11 µM; inhibition at 33 µM (hERG (KCNH2)): 37%; IC50 [16]: 19 µM; IC50 [17]: > 33 µM; Drug uptake(free) [18]: 4%; inhibition [19]: 13%; inhibition [20]: 14%
13 | CCCN(CC)[C@@H](c1ccccn1)[C@H](c1cccc(C#N)c1)N(CCOC)C[C@@H](C)CO | 7.3 | – | – | – | – | 1.8 | 37 | 4.7 | IC50 [11]: 0.26 µM
14 | CCCN(CC)[C@H](c1ccccn1)[C@@H](c1ccccn1)N(CCOC)C[C@H](C)CO | 10 | – | – | – | – | 2.7 | 25 | 11 | –
